Source: ChEMBL document CHEMBL1156175, “Synthesis, molecular modeling and biological evaluation of PSB as targeted antibiotics” (Bioorg Med Chem, 2010)
Values after ≈ are worked out from the molar mass of the structure shown.

Tests used:
[1] = molecular target: T1, 3-oxoacyl-[acyl-carrier-protein] synthase 3 (Escherichia coli, UniProt C3TDZ2); assay: Inhibition of Escherichia coli KAS3 after 1 min assessed as incorporation of 3H signal in the final product by liquid scintillation counter; conditions: in the assay text read “after 25 mins” for “after 1 min”
T1 sequence (C3TDZ2 whole entry): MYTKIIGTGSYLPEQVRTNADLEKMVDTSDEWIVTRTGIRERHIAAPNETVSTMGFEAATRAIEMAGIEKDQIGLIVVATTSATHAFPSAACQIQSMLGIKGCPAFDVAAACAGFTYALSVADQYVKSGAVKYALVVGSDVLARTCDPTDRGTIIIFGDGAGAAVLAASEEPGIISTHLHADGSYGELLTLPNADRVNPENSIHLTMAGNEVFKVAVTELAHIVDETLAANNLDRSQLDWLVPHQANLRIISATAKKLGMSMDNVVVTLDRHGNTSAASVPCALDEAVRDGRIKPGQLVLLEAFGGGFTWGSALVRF
In short: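 His-tagged ecKAS III expressed in E. coli BL21(DE3) (pET30) and purified on Ni–NTA. Reaction in 20 mM sodium phosphate pH 7.0, 0.5 mM DTT, 0.25 mM MgCl₂ with holo-ACP and 1 nM enzyme, preincubated 1 min. Started with acetyl-CoA, NADH and NADPH (0.5 mM each for the last two); run 25 min. Stopped with ice-cold TCA; protein pellet washed and dissolved in NaOH; ³H incorporation read by liquid scintillation. Inhibitors added from DMSO stock, final DMSO ≤2%.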

[2] = molecular target: T1, 3-oxoacyl-[acyl-carrier-protein] synthase 3; assay: Inhibition of Escherichia coli KAS3 after 25 mins assessed as incorporation of 3H signal in the final product by liquid scintillation counter
Pseudomonas aeruginosa = assay: Antibacterial activity against Pseudomonas aeruginosa ATCC 13525 after 24 hrs by colorimetric method using dye MTT; assay type: functional; conditions: ATCC 13525, 24 h
In short: (§1)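 Mueller–Hinton broth microdilution; compounds from DMSO stock (50 μg/mL) serially diluted in medium; inoculum approx. 10⁵ cfu/mL; 37 °C for 24 h. After visual MIC reading, PBS (0.01 mol/L, pH 7.4) containing 2 mg/mL MTT added, incubated 4–5 h at room temperature, then 12 h at room temperature; OD read at 550 nm. MIC is the average of triplicates.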

Staphylococcus aureus = assay: Antibacterial activity against Staphylococcus aureus ATCC 6538 after 24 hrs by colorimetric method using dye MTT; assay type: functional; conditions: ATCC 6538, 24 h; in short: as §1
Bacillus subtilis = assay: Antibacterial activity against Bacillus subtilis ATCC 6633 after 24 hrs by colorimetric method using dye MTT; assay type: functional; conditions: ATCC 6633, 24 h; in short: as §1
Escherichia coli = assay: Antibacterial activity against Escherichia coli ATCC 35218 after 24 hrs by colorimetric method using dye MTT; assay type: functional; conditions: ATCC 35218, 24 h; in short: as §1

IC50 [1] | IC50 [2] | MIC (Pseudomonas aeruginosa) | MIC (Staphylococcus aureus) | MIC (Bacillus subtilis) | MIC (Escherichia coli) | SMILES
 | > 133 µM |  |  |  |  | CC(CNC(=O)c1cc(Br)ccc1O)/N=C/c1ccccc1O (stereo unspecified)
 | 16 µM |  |  |  |  | CC(CNC(=O)c1ccccc1O)/N=C/c1cc(Br)ccc1O (stereo unspecified)
 | 1.84 µM | 3.13 µg/mL (≈ 7.38 µM) | 12.5 µg/mL (≈ 29.5 µM) | 0.78 µg/mL (≈ 1.84 µM) | 6.25 µg/mL (≈ 14.7 µM) | CC(CNC(=O)c1ccccc1O)/N=C/c1cc(I)ccc1O (stereo unspecified)
 | 17.1 µM | > 50 µg/mL | 12.5 µg/mL (≈ 37.8 µM) | 3.13 µg/mL (≈ 9.47 µM) | 6.25 µg/mL (≈ 18.9 µM) | Cc1ccc(C(=O)NCC(C)/N=C/c2cc(F)ccc2O)c(O)c1 (stereo unspecified)
24.9 µM |  |  |  |  |  | Cc1ccc(C(=O)NCC(C)/N=C/c2cc(Cl)ccc2O)c(O)c1 (stereo unspecified)
 | 16.2 µM |  |  |  |  | Cc1ccc(C(=O)NCC(C)/N=C/c2cc(Br)ccc2O)c(O)c1 (stereo unspecified)
 | 1.03 µM | 3.13 µg/mL (≈ 7.14 µM) | 1.56 µg/mL (≈ 3.56 µM) | 1.56 µg/mL (≈ 3.56 µM) | 0.39 µg/mL (≈ 0.89 µM) | Cc1ccc(C(=O)NCC(C)/N=C/c2cc(I)ccc2O)c(O)c1 (stereo unspecified)
4.59 µM |  | 25 µg/mL (≈ 65.6 µM) | 6.25 µg/mL (≈ 16.4 µM) | 1.56 µg/mL (≈ 4.09 µM) | 3.13 µg/mL (≈ 8.21 µM) | Cc1ccc(C(=O)NCC(C)/N=C/c2cc(Cl)cc(Cl)c2O)c(O)c1 (stereo unspecified)
 | 11.4 µM | 12.5 µg/mL (≈ 26.6 µM) | > 50 µg/mL | 3.13 µg/mL (≈ 6.66 µM) | 0.78 µg/mL (≈ 1.66 µM) | Cc1ccc(C(=O)NCC(C)/N=C/c2cc(Br)cc(Br)c2O)c(O)c1 (stereo unspecified)
26.5 µM |  |  |  |  |  | Cc1ccc(C(=O)NCC(C)/N=C/c2cc(I)cc(I)c2O)c(O)c1 (stereo unspecified)
 | 12.9 µM | > 50 µg/mL | > 50 µg/mL | 6.25 µg/mL (≈ 17.2 µM) | 12.5 µg/mL (≈ 34.5 µM) | Cc1ccc(C(=O)NCC(C)/N=C/c2c(O)ccc3ccccc23)c(O)c1 (stereo unspecified)
27.3 µM |  |  |  |  |  | CC(CNC(=O)c1ccccc1O)/N=C/c1ccccc1O (stereo unspecified)
38.3 µM |  |  |  |  |  | CC(CNC(=O)c1ccccc1O)/N=C/c1cc(F)ccc1O (stereo unspecified)
 | 16.4 µM | 3.13 µg/mL (≈ 9.41 µM) | > 50 µg/mL | > 50 µg/mL | 12.5 µg/mL (≈ 37.6 µM) | CC(CNC(=O)c1ccccc1O)/N=C/c1cc(Cl)ccc1O (stereo unspecified)
25.2 µM |  |  |  |  |  | Cc1ccc(C(=O)NCC(C)/N=C/c2ccccc2O)c(O)c1 (stereo unspecified)

The next lines start with the molecule.

SMILES | IC50 [1] | IC50 [2] | MIC (Pseudomonas aeruginosa) | MIC (Staphylococcus aureus) | MIC (Bacillus subtilis) | MIC (Escherichia coli)
CC(CNC(=O)c1ccccc1O)/N=C/c1c(O)ccc2ccccc12 (stereo unspecified) | 56.7 µM |  |  |  |  | 
CC(CNC(=O)c1cc(Br)ccc1O)/N=C/c1cc(F)ccc1O (stereo unspecified) | 56 µM |  |  |  |  | 
CC(CNC(=O)c1ccccc1O)/N=C/c1cc(Cl)cc(Cl)c1O (stereo unspecified) | 0.844 µM |  | 0.2 µg/mL (≈ 0.545 µM) | 3.13 µg/mL (≈ 8.52 µM) | 1.56 µg/mL (≈ 4.25 µM) | 0.39 µg/mL (≈ 1.06 µM)
CC(CNC(=O)c1cc(Br)ccc1O)/N=C/c1cc(Cl)ccc1O (stereo unspecified) |  | > 121 µM |  |  |  | 
CC(CNC(=O)c1cc(Br)ccc1O)/N=C/c1cc(I)ccc1O (stereo unspecified) |  | 18.5 µM |  |  |  | 
CC(CNC(=O)c1cc(Br)ccc1O)/N=C/c1cc(Cl)cc(Cl)c1O (stereo unspecified) |  | 19.6 µM |  |  |  | 
CC(CNC(=O)c1cc(Br)ccc1O)/N=C/c1cc(I)cc(I)c1O (stereo unspecified) | > 79.5 µM |  |  |  |  | 
CC(CNC(=O)c1ccccc1O)/N=C/c1cc(Br)cc(Br)c1O (stereo unspecified) | 6.86 µM |  | 0.78 µg/mL (≈ 1.71 µM) | 6.25 µg/mL (≈ 13.7 µM) | 12.5 µg/mL (≈ 27.4 µM) | 25 µg/mL (≈ 54.8 µM)
CC(CNC(=O)c1ccccc1O)/N=C/c1cc(I)cc(I)c1O (stereo unspecified) | 4.65 µM |  | 6.25 µg/mL (≈ 11.4 µM) | 12.5 µg/mL (≈ 22.7 µM) | 12.5 µg/mL (≈ 22.7 µM) | > 50 µg/mL
CC(CNC(=O)c1cc(Br)ccc1O)/N=C/c1cc(Br)cc(Br)c1O (stereo unspecified) | > 93.5 µM |  |  |  |  | 
CC(CNC(=O)c1cc(Br)ccc1O)/N=C/c1cc(Br)ccc1O (stereo unspecified) | 36.6 µM |  |  |  |  | 
CC(CNC(=O)c1cc(Br)ccc1O)/N=C/c1c(O)ccc2ccccc12 (stereo unspecified) | 25.6 µM |  |  |  |  | 
NC[C@H]1O[C@H](O[C@H]2[C@H](O)[C@@H](O[C@H]3O[C@H](CO)[C@@H](O)[C@H](N)[C@H]3O)[C@H](N)C[C@@H]2N)[C@H](O)[C@@H](O)[C@@H]1O [KANAMYCIN] |  |  | 3.13 µg/mL (≈ 6.46 µM) | 1.56 µg/mL (≈ 3.22 µM) | 1.56 µg/mL (≈ 3.22 µM) | 3.13 µg/mL (≈ 6.46 µM)
